From ChEMBL document CHEMBL3784969, “Pharmacokinetics of flutamide in patients with renal insufficiency” (Br J Clin Pharmacol, 1999)

Legend:
Homo sapiens [1] = test: Terminal half life in patient (4 patients) with renal insufficiency assessed as hydroxy flutamide at 250 mg, po administered as single dose by gas chromatography; type: ADME, organism-based; details: in vivo
Outline: (§1)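 Males grouped by 24 h CLcr normalised to body surface area (>80, 50–80, 30–49, 5–29 ml min−1 1.73 m−2), fasted 10 h pre-dose and 4 h post-dose, given a single oral 250 mg flutamide dose. Plasma sampled 0–96 h; urine collected in blocks to 96 h. Flutamide and hydroxyflutamide measured by GC with electron-capture detection. Renal CL = Ae(0,96 h)/AUC(0,96 h); t1/2 = 0.693/λz.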

Homo sapiens [2] = test: AUC (0 to 96 hrs) in patient (6 patients) with renal insufficiency assessed as hydroxy flutamide at 250 mg, po administered as single dose 4 hrs prior to hemodialysis treatment measured at starting time of dialysis and post dialysis treatment by gas chromatography; type: ADME, organism-based; parameters: time < 96 hr, dose 250 mg, route oral; details: in vivo
[3] = AUC (0 to 96 hrs) in patient (6 patients) with renal insufficiency at 250 mg, po administered as single dose 4 hrs prior to hemodialysis treatment measured at starting time of dialysis and post dialysis treatment by gas chromatography; type: ADME, organism-based; parameters: dose 250 mg, time < 96 hr, route oral; details: human, in vivo
[4] = Drug excretion in urine of patient (4 patients) with renal insufficiency at 250 mg, po administered as single dose by gas chromatography; type: ADME, organism-based; details: human, in vivo; outline: as §1
[5] = Drug excretion in urine of patient (6 patients) with renal insufficiency assessed as hydroxy flutamide at 250 mg, po administered as single dose 4 hrs prior to hemodialysis treatment measured at starting time of dialysis and post dialysis treatment by gas chromatography; type: ADME, organism-based; details: human, in vivo
Outline: (§2)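 Group V haemodialysis males (CLcr <5 ml min−1 1.73 m−2). Single oral 250 mg flutamide (two 125 mg capsules) right after HD; after 14-day washout, same dose 4 h before HD lasting 2–4 h. Venous samples to 48 h, arterial/venous during HD, dialysate in hourly blocks. GC with 63Ni electron-capture detection. CL(HD) = dialysate Ae(HD)/arterial AUC(HD); renal CL = Ae(0,48)/AUC(0,48 h).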

Homo sapiens [6] = test: Final time point in terminal phase in patient (3 patients) with renal insufficiency at 250 mg, po administered as single dose by gas chromatography; type: ADME, organism-based; details: in vivo; outline: as §1
Homo sapiens [7] = test: AUC (0 to infinity) in patient (3 patients) with renal insufficiency at 250 mg, po assessed as hydroxy flutamide administered as single dose by gas chromatography; type: ADME, organism-based; parameters: dose 250 mg, time infinity, route oral; details: in vivo
Homo sapiens [8] = test: AUC in patient with renal insufficiency at 250 mg, po administered first dose followed by 14 days wash out period and administered second dose 4 hrs prior to hemodialysis measured during hemodialysis treatment by gas chromatography; type: ADME, organism-based; details: in vivo; outline: as §2
[9] = Cmax in patient (6 patients) with renal insufficiency at 250 mg, po administered as single dose by gas chromatography; type: ADME, organism-based; parameters: dose 250 mg, route oral; details: human, in vivo
[10] = AUClast in patient (7 patients) with renal insufficiency at 250 mg, po administered as single dose by gas chromatography; type: ADME, organism-based; parameters: dose 250 mg, time 0 - last, route oral; details: human, in vivo
Homo sapiens [11] = test: Terminal half life in patient (7 patients) with renal insufficiency assessed as hydroxy flutamide at 250 mg, po administered as single dose by gas chromatography; type: ADME, organism-based; details: in vivo; outline: as §1
[12] = Drug excretion in urine of patient (3 patients) with renal insufficiency at 250 mg, po administered as single dose by gas chromatography; type: ADME, organism-based; details: human, in vivo; outline: as §1
[13] = AUC (0 to 24 hrs) in patient (6 patients) with renal insufficiency at 250 mg, po administered as single dose 4 hrs prior to hemodialysis treatment measured at starting time of dialysis and post dialysis treatment by gas chromatography; type: ADME, organism-based; parameters: time < 24 hr, dose 250 mg, route oral; details: human, in vivo
[14] = AUClast in patient (4 patients) with renal insufficiency at 250 mg, po administered as single dose by gas chromatography; type: ADME, organism-based; parameters: dose 250 mg, time 0 - last, route oral; details: human, in vivo
Homo sapiens [15] = test: AUC (0 to 96 hrs) in patient (6 patients) with renal insufficiency at 250 mg, po assessed as hydroxy flutamide administered as single dose by gas chromatography; type: ADME, organism-based; parameters: dose 250 mg, time < 96 hr, route oral; details: in vivo
Homo sapiens [16] = test: Final time point in terminal phase in patient (7 patients) with renal insufficiency assessed as hydroxy flutamide at 250 mg, po administered as single dose by gas chromatography; type: ADME, organism-based; details: in vivo; outline: as §1
Homo sapiens [17] = test: Final time point in terminal phase in patient (6 patients) with renal insufficiency at 250 mg, po administered as single dose 4 hrs prior to hemodialysis treatment measured at starting time of dialysis and post dialysis treatment by gas chromatography; type: ADME, organism-based; details: in vivo; outline: as §2
[18] = AUC (0 to 96 hrs) in patient (3 patients) with renal insufficiency at 250 mg, po administered as single dose by gas chromatography; type: ADME, organism-based; parameters: time < 96 hr, dose 250 mg, route oral; details: human, in vivo
[19] = Renal clearance in patient (4 patients) with renal insufficiency at 250 mg, po administered as single dose by gas chromatography; type: ADME, organism-based, Kidney; details: human, in vivo; outline: as §1
Homo sapiens [20] = test: Final time point in terminal phase in patient (4 patients) with renal insufficiency at 250 mg, po administered as single dose by gas chromatography; type: ADME, organism-based; details: in vivo; outline: as §1
[21] = Drug excretion in urine of patient (3 patients) with renal insufficiency assessed as hydroxy flutamide at 250 mg, po administered as single dose by gas chromatography; type: ADME, organism-based; details: human, in vivo; outline: as §1
Homo sapiens [22] = test: Final time point in terminal phase in patient (7 patients) with renal insufficiency at 250 mg, po administered as single dose by gas chromatography; type: ADME, organism-based; details: in vivo; outline: as §1
Homo sapiens [23] = test: AUC (0 to 96 hrs) in patient (7 patients) with renal insufficiency at 250 mg, po assessed as hydroxy flutamide administered as single dose by gas chromatography; type: ADME, organism-based; parameters: time < 96 hr, dose 250 mg, route oral; details: in vivo
[24] = Drug excretion in urine of patient (7 patients) with renal insufficiency at 250 mg, po administered as single dose by gas chromatography; type: ADME, organism-based; details: human, in vivo; outline: as §1
[25] = Half life in patient with renal insufficiency at 250 mg, po administered first dose followed by 14 days wash out period and administered second dose 4 hrs prior to hemodialysis day measured during hemodialysis treatment by gas chromatography; type: ADME, organism-based; details: human, in vivo; outline: as §2
Homo sapiens [26] = test: Final time point in terminal phase in patient (6 patients) with renal insufficiency at 250 mg, po administered as single dose by gas chromatography; type: ADME, organism-based; details: in vivo; outline: as §1
Homo sapiens [27] = test: AUC (0 to infinity) in patient (6 patients) with renal insufficiency at 250 mg, po assessed as hydroxy flutamide administered as single dose by gas chromatography; type: ADME, organism-based; parameters: dose 250 mg, route oral, time infinity; details: in vivo
Homo sapiens [28] = test: Toxicity in patient with renal insufficiency assessed as headache at 250 mg, po administered as single dose; type: organism-based; details: in vivo
Outline: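 26 male subjects in groups by 24 h creatinine clearance (normalized to body surface area): >80, 50–80, 30–49, 5–29, <5 ml min−1 1.73 m−2 on haemodialysis. Given as two 125 mg capsules after a 10 h fast, continued 4 h post-dose. Prescription drugs withheld for the same period. Subjects confined 12 h pre-dose to 48 h post-dose, with adverse events compared across renal-function groups.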

[29] = AUClast in patient (6 patients) with renal insufficiency at 250 mg, po administered as single dose by gas chromatography; type: ADME, organism-based; parameters: dose 250 mg, time 0 - last, route oral; details: human, in vivo
Homo sapiens [30] = test: AUClast in patient (6 patients) with renal insufficiency at 250 mg, po assessed as hydroxy flutamide administered as single dose by gas chromatography; type: ADME, organism-based; parameters: dose 250 mg, time 0 - last, route oral; details: in vivo
[31] = Drug excretion in urine of patient (6 patients) with renal insufficiency at 250 mg, po administered as single dose 4 hrs prior to hemodialysis treatment measured at starting time of dialysis and post dialysis treatment by gas chromatography; type: ADME, organism-based; details: human, in vivo; outline: as §2
Homo sapiens [32] = test: AUClast in patient (7 patients) with renal insufficiency at 250 mg, po assessed as hydroxy flutamide administered as single dose by gas chromatography; type: ADME, organism-based; parameters: dose 250 mg, time 0 - last, route oral; details: in vivo

CC(C)C(=O)Nc1ccc([N+](=O)[O-])c(C(F)(F)F)c1 [FLUTAMIDE]
beta t1/2 (Homo sapiens [1]): 9 h | AUC (Homo sapiens [2]): 5963 ng·h/mL | AUC(0-t) at 96 h [3]: 217 ng·h/mL | Drug excretion [4]: 30 µg | Drug excretion [5]: 5 µg | Time (Homo sapiens [6]): 6 h | AUC (Homo sapiens [7]): 6907 ng·h/mL | AUC (Homo sapiens [8]): 907.6 ng·h/mL | Cmax [9]: 53.4 ng/mL | AUC(0-t) [10]: 32.5 ng·h/mL | beta t1/2 (Homo sapiens [11]): 7.1 h | Drug excretion [12]: 14 µg | AUC(0-t) at 24 h [13]: 217 ng·h/mL | AUC(0-t) [14]: 79 ng·h/mL | AUC (Homo sapiens [15]): 5527 ng·h/mL | Time (Homo sapiens [16]): 38.6 h | Time (Homo sapiens [17]): 7 h | AUC(0-t) at 96 h [18]: 98 ng·h/mL | CL renal [19]: 4 mL/min | Time (Homo sapiens [20]): 5 h | Drug excretion [21]: 132 µg | Time (Homo sapiens [22]): 3.6 h | AUC (Homo sapiens [23]): 4993 ng·h/mL | Drug excretion [24]: 39 µg | half-life [25]: 4.3 h | Time (Homo sapiens [26]): 4.4 h | AUC (Homo sapiens [27]): 5527 ng·h/mL | Activity (Homo sapiens [28]): 12% | AUC(0-t) [29]: 75.8 ng·h/mL | AUClast (Homo sapiens [30]): 5476 ng·h/mL | Drug excretion [31]: 0 µg | AUClast (Homo sapiens [32]): 4928 ng·h/mL
